Published values pooled from the literature.
Compare with care: the assays were run in different laboratories.
Target: NT-3 growth factor receptor (NTRK3, Homo sapiens, UniProt Q16288)
Effect on: enzyme activity
Mode: inhibitor

For `O=C(Cc1ccc(C(F)(F)F)cc1)Nc1cccc(C(=O)Nc2ccc3[nH]ncc3c2)c1`, the inhibition was 21.9% (FRET; 1 µM).
The inhibition of `CCCS(=O)(=O)Nc1ccc(F)c(C(=O)c2c[nH]c3ncc(-c4ccc(Cl)cc4)cc23)c1F` is reported as under 10% (1 µM).
`O=C(Nc1ccc(Br)cc1)Nc1cccc(C(=O)Nc2ccc3[nH]ncc3c2)c1` gave an inhibition of 13.7% (FRET; 1 µM).
With `COc1cc2ncnc(Nc3ccc(Oc4ccccc4)cc3C)c2cc1OC` the inhibition was 13% (1 µM).
`O=C(Nc1ccc2[nH]ncc2c1)c1cccc(NC(=O)c2cc(C(F)(F)F)ccc2F)c1` has an inhibition of 12.1% (FRET; 1 µM).
For `COc1cc2ncnc(Nc3ccc(Oc4ccccc4)c(C)c3C)c2cc1OC`, the inhibition was 3% (1 µM).
The inhibition of `CC/C(=N\NC(=O)NCc1cccc(O)c1)c1ccc(O)c(C)c1O` is reported as 0.4% (0.1 µM).
`CNC(=O)c1cc2c(Oc3ccc(NC(=O)C4(C(=O)Nc5ccc(F)cc5)CC4)cc3)ccnc2cc1OC` has an inhibition of 79% (radiometric; 1 µM).
The inhibition of `CN1CC(Oc2cnc(C#N)cc2-c2ccn3nc(NC(=O)C4CC4)cc3c2)C1` is reported as 51% (1 µM).
The inhibition of `CCOc1cc(-c2nncn2C)ccc1Nc1ncc2cc(C)nc(NCC(C)(C)C)c2n1` is reported as under 15% (FRET; 1 µM).
